# Rows were chosen to be rich in hits. Some 6% of all compounds tested hit in one or more screens of this group.
# PTK2B oligo ant: antagonists of Pyk2 self-association, primary screen, Q293 cells, FERM NanoBiT luminescence, HTS | AID 1347419, 2020 | Protein-tyrosine kinase 2-beta (Homo sapiens), Q14289 | actives 0.83% (n = 99,000) | hits give low values | z-score (the deposit names both 25 µM and 10 µM);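 active = Z-score of -3 or lower, scaled per plate to the spread of control and sample wells; inactive = z-score above -3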;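 note: negative z-score means lost luminescence so less FERM oligomerization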
# Target sequence (Q14289 whole entry, looked up): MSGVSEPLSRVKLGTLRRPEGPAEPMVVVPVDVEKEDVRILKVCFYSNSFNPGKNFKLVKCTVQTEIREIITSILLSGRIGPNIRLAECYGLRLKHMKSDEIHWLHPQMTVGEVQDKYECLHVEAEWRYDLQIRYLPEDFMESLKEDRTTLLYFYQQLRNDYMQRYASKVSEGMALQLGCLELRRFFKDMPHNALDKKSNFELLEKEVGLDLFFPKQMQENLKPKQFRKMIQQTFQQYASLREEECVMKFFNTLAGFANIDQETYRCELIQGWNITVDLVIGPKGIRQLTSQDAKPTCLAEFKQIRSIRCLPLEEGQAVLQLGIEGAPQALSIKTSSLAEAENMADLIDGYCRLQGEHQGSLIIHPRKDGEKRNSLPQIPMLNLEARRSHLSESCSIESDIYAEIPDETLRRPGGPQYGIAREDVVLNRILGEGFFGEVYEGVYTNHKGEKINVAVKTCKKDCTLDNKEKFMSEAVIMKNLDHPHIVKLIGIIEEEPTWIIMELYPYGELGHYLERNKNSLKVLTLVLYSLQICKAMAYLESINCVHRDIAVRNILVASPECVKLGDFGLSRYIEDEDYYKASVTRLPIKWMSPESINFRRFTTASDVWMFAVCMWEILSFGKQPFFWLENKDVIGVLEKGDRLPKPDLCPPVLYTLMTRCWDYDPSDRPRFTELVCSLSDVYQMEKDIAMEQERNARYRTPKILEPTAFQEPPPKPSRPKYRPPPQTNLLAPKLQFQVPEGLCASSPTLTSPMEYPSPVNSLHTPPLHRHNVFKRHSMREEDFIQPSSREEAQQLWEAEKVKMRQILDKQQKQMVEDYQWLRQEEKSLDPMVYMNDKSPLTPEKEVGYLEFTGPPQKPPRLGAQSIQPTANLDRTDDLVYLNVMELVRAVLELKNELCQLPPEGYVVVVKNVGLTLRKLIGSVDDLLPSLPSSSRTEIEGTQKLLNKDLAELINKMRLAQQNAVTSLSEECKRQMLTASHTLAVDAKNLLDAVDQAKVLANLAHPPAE
# HUVEC inhibit: inhibitors of HUVEC proliferation, primary screen, cell-based, 384-well; CellTiter-Glo luminescence, 72 h; hits give low values; viability, % at 10 µM (by protocol); actives 1.1% (n = 86,000);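 active = viability at or below 30%; inactive = viability above 30%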;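 note: 100% = median luminescence of DMSO-only cell control wells on each plate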
# Jurkat tox 60K: cytotoxicity toward Jurkat T cells, primary screen, cytotoxicity control, cell-based, Jurkat E6.1, 60K MLSMR library. Jurkat E6.1 viability, ATP luminescence, 48 h. inhibition, % at 4 µM. actives 1.2% (n = 56,000);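 active = inhibition above the mean inhibition of all tested compounds plus 3 SD, cut at about 28% in these data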
# H69AR inhibit: proliferation blockers of H69AR lung cancer cells, primary screen, cell-based, human, 86K library | viability, % at 10 µM | H69AR lung tumor viability, ATP luminescence, 72 h; hits give low values | actives 6% (n = 85,000) | AID 598, 2007;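 active = viability at or below 40%; inactive = viability above 40%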;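 note: multidrug resistant small cell line overexpressing MRP-1 efflux transporter; 100% = mean luminescence of untreated control wells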
# cytoskel mod: modifiers of F-actin cytoskeleton organization, primary screen, imaging, HUVEC, phalloidin staining, high-content imaging; HUVEC TNFa F-actin phalloidin imaging; inhibition, % at 2 µM; actives 0.18% (n = 91,000); AID 836, 2007;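 active = inhibition above the batch mean plus 3 SD and confirmed as a hit by visual image inspection, cut at about 30% in these data, passing the limit was not always enough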
# Fibroblast inh: antiproliferative effect on LL 47 fibroblasts – human, LL 47 cells, CellTiter-Glo luminescence, primary screen; actives 1.1% (n = 85,000); viability, % at 10 µM; LL 47 human lung fibroblast viability, ATP luminescence; hits give low values;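 active = viability at or below 50% in the single dose screen; inactive = viability above 50%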;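 note: compound exposure lasted 72 h before the ATP readout; 100% = median luminescence of untreated cell-only wells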
#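 Assay system: human lung fibroblast line LL 47, low passage. Input: 1,150 fibroblasts seeded per well. Times: overnight cell rest, 72 h compound treatment at 37 °C. Evaluation: % viability of median cell-only signal. Technique: luminescent ATP detection, CellTiter-Glo. Control set: cell-only wells, no compound.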
# * hit, by the source's call; x = no result shown; ! = not active in a repeat.
SMILES,PTK2B oligo ant,HUVEC inhibit,Jurkat tox 60K,H69AR inhibit,cytoskel mod,Fibroblast inh
N/C(Cc1ccc(Cl)cc1)=N\OC(=O)c1cccc2ccccc12,0.23,1.4*,x,-0.4*,3,57
CCCCNC(=O)CN1C(=O)NC2(CCCc3ccccc32)C1=O (centres undefined),1,104,x,110,13,110
COc1ccc(N2CCN(C(c3ccccc3OC)c3nnnn3Cc3ccco3)CC2)cc1 (centres undefined),-3.2*,104,0,82,14,102
COc1ccc(-c2oc(NC(=O)CSc3ncn[nH]3)c(C#N)c2-c2ccc(OC)cc2)cc1,-4*,70,x,29*,4,90
CC1(C)CC(=O)C2=C(C1)c1c(ccc3ccccc13)NC2c1ccc(Br)o1 (centres undefined),0.55,67,x,33*,4,97
Cc1snc(SCC(=O)c2ccc(Cl)cc2)c1C#N,0.4,x,x,x,6,x
Cc1ccc(C)c(-n2nnnc2Sc2nnnn2-c2ccccc2)c1,-2.9,15*,30*,2.3*,x,24*
COc1ccc(OC)c(-c2csc(N(Cc3ccco3)C(=O)c3cccs3)n2)c1,-0.9,92,2,8.8*,-1,98
CCOC(=O)Nc1sc2c(c1C(=O)OCC)CCC2,0.77,107,x,97,1,104
Cc1ccc(C2(C(F)(F)F)NC(=O)N3CCN=C3S2)cc1 (centres undefined),1.6,82,-2,22*,-34,63
CC(=O)Nc1nc2n(n1)C(c1ccc(F)cc1)C=C(c1ccccc1)N2 (centres undefined),-0.42,93,0,77,38*,98
CCCOc1ccc(-c2nnn(CC(=O)Nc3cccc(C(=O)OC)c3)n2)cc1,0.55,105,-4,38*,x,76
Cc1n[nH]c(C)c1S(=O)(=O)N1CCN(C(=O)c2ccco2)CC1,0.41,105,-1,107,-8,103
O=C(NCCN1C(=O)CSC1=O)c1ccccc1,-0.47,106,-10,96,-1,100
C=CCNc1nc(Nc2ccc(OC)cc2)nc(OCC)n1,-0.89,93,x,97,9,89
CNCCCC12CCC(c3ccccc31)c1ccccc12,x,67,x,8.6*!,-12,74
O=C(Nc1c(F)cccc1F)c1cnc(N2CCN(c3ccccn3)CC2)c2ccccc12,-3.6*,61,x,50,6,92
N#Cc1ccccc1S(=O)(=O)N1CCN(c2ccc(S(=O)(=O)N3CCOCC3)cn2)CC1,0.18,103,-9,82,6,96
Cc1nn(-c2nc3ccccc3n2Cc2ccccc2)c2c1C(=O)CC(C)(C)C2,-4*,110,3,77,4,94
CCOC(=O)C1=C(N)Oc2c(c(=O)[nH]c3ccccc23)C1c1ccccc1 (centres undefined),-0.45,59,x,13*,-8,98
O=C(Nc1ccccc1)c1ccc2nc(-c3ccco3)c(-c3ccco3)nc2c1,-0.63,67,10,49,-39,101
Cc1cccc(OCc2nc(-c3ccccn3)n[nH]2)c1,0.8,78,x,34*,6,100
CCCCn1c(=O)nc2n(-c3ccccc3)c3ccccc3cc-2c1=O,-1.1,x,x,x,-18,x
Cc1cc(C)c(C(=O)COc2cccnc2[N+](=O)[O-])cc1C,-0.3,85,x,1.1*,20,79
O=S(=O)(c1ccc2c(c1)OCCCO2)N1CCNCC1,-0.24,x,-3,x,-40,x
CCCCCCSc1nc(O)c(C2OC(=O)c3c2ccc(OC)c3OC)c(=O)n1-c1ccccc1 (centres undefined),-0.64,80,x,91,13,96
CCOC(=O)N1CCN(S(=O)(=O)N(C)C)CC1,-0.57,109,-1,96,6,117
CCN1CCN(c2cc(-c3ccccc3)nc3cc(-c4cccc(F)c4)nn23)CC1,-0.56,22*,x,41,-3,90
O=C(CS(=O)(=O)c1ccccc1)c1ccc2c(c1)OCCO2,-1.9,83,6,89,-6,90
CN1CC(c2ccccc2)C2(SC(=S)N(Cc3ccco3)C2=O)C12C(=O)Nc1ccccc12 (centres undefined),-2.9,50,x,1.6*,13,93
